Measurements collected from several papers.
Each line is one published result; the experiments were not run side by side.
DPP9: Dipeptidyl peptidase 9 (DPP9, Homo sapiens, UniProt Q86TI2)
Genome polyprotein protease: Genome polyprotein, protease (ZIKV, UniProt A0A024B7W1)
MAPKAPK3: MAP kinase-activated protein kinase 3 (MAPKAPK3, Homo sapiens, UniProt Q16644)
Cacna1b: Voltage-dependent N-type calcium channel subunit alpha-1B (Cacna1b, Rattus norvegicus, UniProt Q02294)
CCR2: C-C chemokine receptor type 2 (CCR2, Homo sapiens, UniProt P41597)

O=C1N=C(N2CCCCN2)S/C1=C\c1ccc(F)cc1O
inhibition (5-hydroxytryptamine receptor 6 (HTR6, Homo sapiens, UniProt P50406); ligand displacement, radioligand; 10 µM): < 10%

C#Cc1n[nH]c2c(-c3cn([C@@H](C)c4ccccc4)c(=O)[nH]c3=O)cc(F)cc12
inhibition (Cyclin-dependent kinase 2, with cyclin E1 (CDK2, Homo sapiens, UniProt P24941); enzyme activity, inhibitor; 0.1 µM): -4.8%

CN(C)C(=O)COC(=O)Cc1ccc(OC(=O)c2ccc(NC(=N)N)cc2)cc1
inhibition (DPP9; enzyme activity, inhibitor; 10 µM): 18%

C[C@@H]1O[C@@H](O[C@H]2[C@H](Oc3cc(O)c4c(c3)O[C@H](c3ccc(O)cc3)CC4=O)O[C@H](CO)[C@@H](O)[C@@H]2O)[C@H](O)[C@H](O)[C@H]1O
inhibition (Genome polyprotein protease; enzyme activity, inhibitor, FRET; 100 µM, pH 7): 12.5%

N#Cc1ccc(NCCNCC(=O)N2N=CCC2C#N)nc1 (stereo not drawn)
inhibition (DPP9; enzyme activity, inhibitor; 0.1 µM): 0%

CCN(CC)CCCC[C@H](NC(=O)[C@H](CC(C)C)NC(=O)[C@H](C)NC(=O)[C@H](Cc1ccccc1)NC(=O)c1ccc(C(C)(C)C)cc1)C(=O)N[C@@H](CO)C(=O)OC
inhibition (C-X-C chemokine receptor type 2 (CXCR2, Homo sapiens, UniProt P25025); ligand displacement, radioligand; 10 µM): -12%

COc1cc(Nc2ncc(F)c(Nc3ccc4c(n3)NC(=O)C(C)(C)O4)n2)cc(OC)c1OC
inhibition (Mitogen-activated protein kinase kinase kinase kinase 1 (MAP4K1, Homo sapiens, UniProt Q92918); binding, competition with immobilised ligand; 10 µM): 70%

Oc1cccc(O)c1O
inhibition (Genome polyprotein protease; enzyme activity, inhibitor, FRET; 100 µM, pH 7): 11%

Cn1cc(-c2cc(F)cc(N3CCn4c(cc5c4CCCC5)C3=O)c2CO)cc(Nc2ccc(N3CCN(C4COC4)CC3)cn2)c1=O
inhibition (MAPKAPK3; enzyme activity, inhibitor; 0.1 µM): 9%

O=C1c2c(O)cc(O)cc2O[C@H](c2cc(O)c(O)c(O)c2)[C@H]1O
inhibition (Genome polyprotein protease; enzyme activity, inhibitor, FRET; 100 µM, pH 7): 23%

CC(C)C[C@H](NC(=O)[C@H](Cc1ccccc1)NC(=O)c1cnccn1)B(O)O
inhibition (Suppressor of tumorigenicity 14 protein (ST14, Homo sapiens, UniProt Q9Y5Y6); cell-free assay, inhibitor; 33 µM): 51.5%

CCOC(=O)c1ccc(OC(=O)CCCCCNC(=N)N)cc1
inhibition (DPP9; enzyme activity, inhibitor; 10 µM): 14%

CC(C)N1CCC[C@H]1CNC(=O)c1cn(C2CCCC2)c(=O)c2c1c1ccccc1n2C
inhibition (Cacna1b; ligand displacement, radioligand; 10 µM): 2%

C[C@@H]1O[C@@H](OC[C@H]2O[C@@H](Oc3c(-c4ccc(O)c(O)c4)oc4cc(O)cc(O)c4c3=O)[C@H](O)[C@@H](O)[C@@H]2O)[C@H](O)[C@H](O)[C@H]1O
inhibition (Genome polyprotein protease; enzyme activity, inhibitor; 200 µM, pH 8.5): 95.4%

O=C(O)c1cc(O)c(O)c(O)c1
inhibition (Genome polyprotein protease; enzyme activity, inhibitor, FRET; 100 µM, pH 7): 15%

CC(C)Cn1cnc2c(N)nc3ccccc3c21
inhibition (Alpha-1A adrenergic receptor (Adra1a, Rattus norvegicus, UniProt P43140); ligand displacement, radioligand; 10 µM): 65%

N=C(N)c1ccc2cc(OC(=O)c3ccc(N=C(N)N)cc3)ccc2c1
inhibition (Ubiquitin carboxyl-terminal hydrolase 14 (USP14, Homo sapiens, UniProt P54578); enzyme activity, inhibitor; 10 µM): 0%

O=C(Nc1cccnn1)N1CCN([C@@H]2CCOc3cc(C(F)(F)F)ccc32)CC1
inhibition (CCR2; cell-free assay; 20 µM): -9%

c1ccc(C(NCCNC(c2ccccc2)c2ccccc2)c2ccccc2)cc1
inhibition (Cacna1b; cell-free assay; 10 µM): -6%

CC(C)C[C@H](NC(=O)[C@H]1O[C@@H]1C(=O)O)C(=O)NCCCCN=C(N)N
inhibition (Cathepsin B (CTSB, Homo sapiens, UniProt P07858); enzyme activity, inhibitor; 5 nM): 77%

Cc1ncc(C)n2nc(/C=C/c3nc(N4CCCC4)cc(N4CCOCC4)n3)nc12
inhibition (CCR2; cell-free assay; 10 µM): 10%

Cn1cc(-c2cccc(N3CCc4c(sc5c4CC(C)(C)C5)C3=O)c2CO)cc(Nc2ccncn2)c1=O
inhibition (MAPKAPK3; enzyme activity, inhibitor; 1 µM): 4%

C#Cc1n[nH]c2c(-c3cn(C(C)c4ccccn4)c(=O)[nH]c3=O)cc(F)cc12 (stereo not drawn)
inhibition (Dual specificity protein kinase CLK3 (CLK3, Homo sapiens, UniProt P49761); enzyme activity, inhibitor; 1 µM): 8.3%

Oc1cc(O)c2c(c1)O[C@H](c1cc(O)c(O)c(O)c1)[C@H](O)C2
inhibition (Genome polyprotein protease; enzyme activity, inhibitor, FRET; 100 µM, pH 7): 7%
